Screening results as filed in PubChem.
Rows were chosen to be rich in hits. Some 4.8% of all compounds tested hit in one or more screens of this group.
Calb FLC – C. albicans growth modulation with fluconazole; growth inhibition, % (no concentration beside the values); C. albicans CaCi-2 (fluconazole-resistant clinical isolate) + fluconazole, Alamar Blue growth, 48 h; 300,000 compounds, 0.57% hits;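 active = growth inhibition above about 58% in most replicates, limit read from the data, passing the limit was not always enough; inconclusive = exactly half the replicates above a set limit; inactive = most replicates below a set limit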;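 note: all wells also contain fluconazole at 8 µg/ml as a sub-toxic cotreatment; 0% = median of DMSO wells and 100% = median of geldanamycin control wells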
UCH37 DUB inh – blocks the human deubiquitinase UCH37; Q9Y5K5; purified proteasome/UCH37, Ub-AMC cleavage fluorescence; inhibition, % (concentration not given with the values); 330,000 compounds, 0.33% hits; AID 588478;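 active = mean inhibition over replicate wells above about 20%, limit read from the data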;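 note: 0% = compound-free wells with enzyme and 100% = wells lacking proteasome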
Target sequence (Q9Y5K5 whole entry, looked up): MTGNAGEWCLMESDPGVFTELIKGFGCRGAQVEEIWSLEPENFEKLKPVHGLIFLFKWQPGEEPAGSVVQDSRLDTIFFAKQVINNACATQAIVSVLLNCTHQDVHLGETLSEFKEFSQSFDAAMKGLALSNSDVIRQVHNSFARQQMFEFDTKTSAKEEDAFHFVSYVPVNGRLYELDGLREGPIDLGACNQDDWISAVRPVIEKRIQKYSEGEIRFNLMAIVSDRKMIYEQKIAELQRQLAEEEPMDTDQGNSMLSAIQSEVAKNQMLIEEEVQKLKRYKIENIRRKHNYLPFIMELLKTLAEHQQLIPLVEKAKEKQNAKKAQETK
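assay system = human UCH37 enzyme supplied as purified proteasome complex | amount = proteasome at 0.15 nM in the dispensed enzyme solution | schedule = 30 min compound-proteasome preincubation then 25 min substrate reaction, room temperature | measured by = fluorescence, ex 355 nm, em 460 nm | benchmarks = no-proteasome wells (full inhibition) and compound-free wells (no inhibition)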
ATG4B inhibitor – ATG4B (human) cysteine protease inhibition | Q9Y4P1 | ATG4B cleavage of LC3-PLA2, NBD-HPC fluorescence, 1 h | inhibition, % at 8.33 µM | 340,000 compounds, 0.51% hits | AID 504462; in the data active = inhibition above about 40%
NALP3 yeast inh – inhibitors of NALP3 inflammasome in yeast; Yeast reconstituted NLRP3/ASC/caspase-1, beta-gal luminescence, 24 h; 330,000 compounds, 0.39% hits; inhibition, % at 10 µM;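 active = inhibition of 50% or more; inactive = inhibition below 50%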;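 note: plate controls were induced DMSO wells for no effect and uninduced yeast grown without galactose for full effect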
ALR inh – human ALR oxidase inhibition via reduced H2O2; purified ALR, DTT oxidation, H2O2 HRP-luminol luminescence; inhibition, % (concentration not given with the values); 290,000 compounds, 3.8% hits;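 active = mean replicate inhibition above about 79%, with every replicate also reaching it, limit read from the data; inconclusive = only one of the two criteria met; inactive = mean below limit and not every replicate reaching it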
NALP1 inh – blocks the NALP1 inflammasome reconstituted in yeast | inhibition, % at 10 µM | AID 2071 | S. cerevisiae NALP1/ASC/caspase-1 growth, X-gal OD620, 72 h | 280,000 compounds, 0.61% hits; in the data active = inhibition mostly above about 24%, no sharp cut-off; inactive = mostly below about 32%
Starred values were filed as active, the others as inactive; ? = inconclusive; · = not tested or not shown.

SMILES	Calb FLC	UCH37 DUB inh	ATG4B inhibitor	NALP3 yeast inh	ALR inh	NALP1 inh
Nn1c(SCC(=O)Nc2ccc3c(c2)OCO3)nnc1C1CC1	-2	-2	-7	5	-18	7
c1ccc(CCc2ccncc2)cc1	8	6	0	-4	-15	4
CC(C)Sc1nsc2nc(=O)c(/C=C3\C=Nc4ccccc43)c(N)n12	34	3	22	20	2	8
O=[N+]([O-])c1cnccc1Nc1ccc(F)cc1	-2	3	10	15	-1	6
CC(CC(=O)Nc1ccc2ccccc2c1)=NNC(=O)c1ccc(O)c(O)c1	·	-2	·	·	·	·
Cc1cc(C)nc(NN=Cc2cccc(Cl)c2)n1	·	4	·	·	·	·
Cc1ccc(CC(=O)Nc2ncc([N+](=O)[O-])s2)cc1	82*	2	-11	17	·	-2
c1ccc(CCn2nnnc2CN2CCc3ccccc32)cc1	·	4	-6	10	99*	-16
Cc1ccc(CCC(=O)Nc2ccc(N(C)C)cc2)o1	-6	·	-2	13	99*	23
Cc1ccccc1S(=O)(=O)NC1OC(=O)C(Cl)=C1Cl (stereo not given)	-2	·	7	7	14	14
O=C(O)c1ccccc1C=NNc1ccc(S(=O)(=O)N2CCCC2)cc1[N+](=O)[O-]	·	14	·	·	·	·
Cc1ccc(CNC(=O)CC(C)S(=O)(=O)c2ccc3c(c2)NC(=O)CS3)o1 (stereo not given)	1	3	6	13	98*	13
CC(=O)Nc1ccc(C(C)=NNc2nc(Nc3cccc4ccccc34)nc(N3CCOCC3)n2)cc1	·	6	·	·	·	·
COc1ccc(N2CCN(CC(=O)NCc3ccccc3)CC2)cc1	4	2	-1	20	70	14
Cc1cc(O)c(C=NOCc2ccc(Cl)cc2Cl)c(=O)o1	·	2	·	·	·	·
Cc1ccc(NC2CCCN(C(=O)c3ccc4nccnc4c3)C2)cc1C (stereo not given)	11	3	1	22	98*	5
CCC(=O)N1CCN(c2nc3ccc(Br)cc3s2)CC1	13	4	2	-2	-3	30*
O=C(CSc1ncnc2[nH]ncc12)Nc1cccc(Oc2ccccc2)c1	12	-1	-15	0	98*	-2
CCN(CC)c1ccc(/C=C2\C(=N)N3N=C(CC(=O)N4CCOCC4)SC3=NC2=O)cc1	-7	21*	4	11	98*	11
CC(=NNC(=O)c1nc2ccccn2c1C)c1ccc2c(c1)OCO2	·	1	·	·	·	·
CCN(CC)S(=O)(=O)N1CCC(C(=O)NCc2ccc(C)cc2)CC1	0	2	-3	9	-3	-2
COc1ccc(OC)c(S(=O)(=O)NN=Cc2c[nH]c3ccccc23)c1	·	2	·	·	·	·
CCOc1cc(/C=N/N=C2/NC(=O)C(CC(=O)O)S2)ccc1OCc1ccccc1Cl (stereo not given)	-4	·	17	11	98*	3
O=C(NCC(c1ccco1)N1CCc2ccccc21)c1ccccc1F (stereo not given)	30	0	4	22	98*	·
COc1cc(/C=N/Nc2ccccn2)ccc1O	-3	·	31	-2	97*	-13
SMILES	Calb FLC	UCH37 DUB inh	ATG4B inhibitor	NALP3 yeast inh	ALR inh	NALP1 inh
COc1cccc(-c2nc(CS(=O)(=O)CC(=O)N3CCN(C)CC3)c(C)o2)c1	-7	4	2	11	97*	-3
COc1ccc(-c2c3c(=O)n(C)c(=O)n(C)c3cn2-c2ccc(O)cc2)cc1	-10	-49	-3	8	89*	4
O=c1c(OC2OC(CO)C(O)C(O)C2O)c(-c2ccc(O)c(O)c2)oc2cc(O)cc(O)c12 (stereo not given)	0	4	1	20	99*	12
CS(=O)(=O)N1CCN=C1SCc1cccc(F)c1	7	0	-2	23	81*	9
Cc1nn(CC(=O)NN=Cc2cccs2)c(C)c1[N+](=O)[O-]	·	1	·	·	·	·
Cc1cc2nc(Sc3c([N+](=O)[O-])nc(C)n3Cc3ccccc3)[nH]c2cc1C	-13	4	4	19	97*	14
NC(=O)COc1ccc(/C=N/NS(=O)(=O)c2ccccc2)cc1	5	·	-5	2	6	40*
CC(CC(=O)NC1CCCC1)=NNC(=O)c1ccc([N+](=O)[O-])c(Cl)c1	·	4	·	·	·	·
